The values below come from PubChem BioAssay.

Experiment [1] is described as follows: inhibitors of TNFa-induced NFkB p65 translocation, primary screen, imaging, HUVEC, MLSMR starter and 10KST1 sets (AID 438;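 active = inhibition above 20% together with a positive visual image hit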;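 also: compound added about 3h40 before a 20 min TNFalpha stimulation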;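 as to inhibition: signal is the nuclear over cytoplasmic p65 intensity ratio per well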). Particulars: HUVEC TNFa-induced p65 nuclear translocation; cell count: measured here: nuclei count (cytotoxicity indicator), at 2.08 µM; inhibition: at 2 µM, stronger effect = higher value, 0% TNFa-plus-vehicle, 100% no-TNFa wells.
Experiment [2] in a line: inhibitors of mutant huntingtin aggregation, primary screen, imaging, exon1htt(103Q)mCFP cells, high-content imaging (AID 483;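 active = visual image review flags a hit and inhibition of aggregation exceeds 20%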;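 also: compound exposure lasted 3 days before fixation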;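 as to nuclei count: percent of the per-plate median nuclei count of sample wells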). The conditions noted are these: exon1htt(103Q)mCFP cell line, aggregate imaging, at 2 µM; inhibition of aggregation: stronger effect = higher value; nuclei count: measured here: cell count, toxicity.
Experiment [3] can be described thus: inhibitors of E-selectin induction by TNFa, primary screen, imaging, HUVEC, immunofluorescence, MLSMR starter and 10KST1 sets (AID 487;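 active = visually confirmed hit in the image check and inhibition above 20%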;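 as to inhibition: signal is fraction of cell area covered by stained E-selectin grains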;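 as to nuclei count: 100% = median nuclei count of all wells on the same plate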). Particulars: HUVEC TNFalpha-induced E-selectin immunofluorescence imaging, at 2 µM; inhibition: stronger effect = higher value; nuclei count: measured here: cell number, toxicity.
The target of experiment [4] is Voltage-gated potassium channel subunit beta-2 (Rattus norvegicus) (UniProt P62483). The experiment can be described thus: KvBeta enzyme negative modulators, primary screen, biochemical, NADPH fluorescence (AID 622;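 active = fluorescence slope higher than the sample average by over 3 SD, cut at about -0.22 in these data, passing the limit was not always enough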;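 also: slope of raw intensity against log time taken from 70 to 1610 s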). Particulars: recombinant KvBeta, 4-cyanobenzaldehyde reduction, at 10 µM, stronger effect = higher value.
Voltage-gated potassium channel subunit beta-2 (Rattus norvegicus), sequence (P62483 whole entry, looked up): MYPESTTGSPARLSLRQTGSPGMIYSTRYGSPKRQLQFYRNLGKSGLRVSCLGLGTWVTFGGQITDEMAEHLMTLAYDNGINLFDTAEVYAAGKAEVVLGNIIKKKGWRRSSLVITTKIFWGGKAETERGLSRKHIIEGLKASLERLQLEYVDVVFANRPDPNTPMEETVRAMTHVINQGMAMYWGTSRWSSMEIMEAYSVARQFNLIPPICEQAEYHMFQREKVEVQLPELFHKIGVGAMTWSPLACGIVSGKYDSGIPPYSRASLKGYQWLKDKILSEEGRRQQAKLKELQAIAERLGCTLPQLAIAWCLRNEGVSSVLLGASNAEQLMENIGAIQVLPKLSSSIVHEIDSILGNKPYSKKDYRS
Experiment [5] shares this target. Description: KvBeta positive modulators, primary screen, biochemical, NADPH fluorescence (AID 623;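 active = NADPH fluorescence slope more negative than the mean of all samples by about 3 SD, 99.7% confidence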;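 also: fluorescence intensity change per second fitted from 20 to 320 s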). Particulars: Recombinant KvBeta, NADPH fluorescence decrease slope, 10 min; at 10 µM; stronger effect = lower value.
The target of experiment [6] is Muscarinic acetylcholine receptor M4 (Homo sapiens) (UniProt P08173). The experiment can be described thus: compounds altering M4/GIRK thallium flux, either direction, primary screen, M4 allosteric agonist project, cell-based, HEK293 M4/GIRK, BTC-AM (AID 625;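 active = fluorescence slope after compound addition differing from the mean of all tested samples at 99.7% confidence, mostly higher but some lower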;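 also: thallium influx through GIRK channels coupled to M4 in HEK293 cells with BTC-AM dye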). Particulars: at 10 µM, actives lie on both sides. The procedure, abridged: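 Assay system: HEK293 cells with M4 receptor and GIRK channels / Controls: carbachol and DMSO controls / Schedule: 1 h dye loading, 2 min kinetic read / Technique: kinetic fluorescence with BTC-AM dye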
Muscarinic acetylcholine receptor M4 (Homo sapiens), sequence (P08173 whole entry, looked up): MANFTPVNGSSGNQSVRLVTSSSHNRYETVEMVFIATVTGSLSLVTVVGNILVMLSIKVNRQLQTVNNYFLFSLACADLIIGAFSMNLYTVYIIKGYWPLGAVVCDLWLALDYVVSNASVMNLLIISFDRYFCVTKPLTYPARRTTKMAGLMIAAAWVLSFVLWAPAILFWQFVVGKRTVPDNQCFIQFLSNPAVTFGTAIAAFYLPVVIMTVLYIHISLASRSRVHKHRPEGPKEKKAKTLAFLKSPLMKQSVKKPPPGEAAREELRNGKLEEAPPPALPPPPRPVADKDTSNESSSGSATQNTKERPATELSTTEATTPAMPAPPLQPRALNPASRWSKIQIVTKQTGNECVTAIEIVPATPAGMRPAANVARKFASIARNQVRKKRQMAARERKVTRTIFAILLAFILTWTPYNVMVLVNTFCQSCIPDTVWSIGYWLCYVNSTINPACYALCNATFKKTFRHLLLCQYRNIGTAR

Experiment [7] in a line: inhibitors of Sendai virus-induced IRF3 signaling, primary screen, TLR/RLR signaling modifier project, cell-based, Sendai virus stimulus, luciferase, 10K MLSCN set (AID 602276;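 active = inhibition at or above 50% at 10 µM; inactive = inhibition below 50%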;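 also: firefly luciferase from ISG56 promoter only with Renilla not read in this screen; 0% = Sendai virus plus DMSO and 100% = medium plus DMSO without virus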). The conditions noted are these: HEK293 RL24 IRF3 luciferase reporter, at 10 µM, stronger effect = higher value. For orientation: A reporter such as luciferase makes a cellular process visible.
The nature of experiment [8]: inhibitors of poly I:C-induced TLR3 signaling, primary screen, cell-based, poly I:C stimulus, luciferase, 10K MLSCN set (AID 602277). Particulars: HEK293-TLR3 RL24 IRF3 luciferase reporter, at 10 µM, stronger effect = higher value.

Calls of active or inactive are those of the source.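 The calls were made as follows, unless noted: active = inhibition of the reporter signal at or above 50%; inactive = inhibition below 50%.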

Turning to `Cc1cc(Cl)ccc1OCCCC(=O)N1CCOCC1`, the cell count in experiment [1] is 571. The inhibition (as a rule, the change of the read-out against control, counted positive when it falls) in experiment [1] was -1.5% (inactive); in experiment [3], -29.2% (inactive); in experiment [7], -29.3% (inactive); in experiment [8], -72.8% (inactive). Further, the inhibition of aggregation in experiment [2] was -0.1% (inactive). In addition, the nuclei count in experiment [2] came out at 94.9%; in experiment [3], 112%. In addition, the values for the fluorescence slope in experiment [4] and in experiment [6] were -0.503 (inactive) and 0.00464 (inactive), respectively. In experiment [5], the NADPH fluorescence slope was -0.000205 (inactive).

Consider `O=C(NCCC1=CCCCC1)C1CCN(S(=O)(=O)c2cccc3nsnc23)CC1`, for which the cell count in experiment [1] turned out to be 609. The inhibition in experiment [1] was 7.7% (inactive); in experiment [3] it was -41.8% (inactive); in experiment [7] it was 13.1% (inactive); in experiment [8], 26.5% (inactive). In addition, the inhibition of aggregation in experiment [2] is 4.8% (inactive). Further, the nuclei count in experiment [2] was 94.6%; in experiment [3], 126%. Further, the figures for the fluorescence slope in experiment [4] and in experiment [6] were -0.443 (inactive) and 0.0046 (inactive), respectively. In addition, the NADPH fluorescence slope in experiment [5] was -6e-05 (inactive).

On to `CC(=O)Nc1ccc(S(=O)(=O)N(CC(=O)O)Cc2ccccc2)cc1`, for which the cell count in experiment [1] was 487. Further, the inhibition in experiment [1] was 6% (inactive); in experiment [3], -167% (inactive); in experiment [7], 8.06% (inactive); in experiment [8], 14.2% (inactive). For the same compound, the inhibition of aggregation in experiment [2] was 4.7% (inactive). The figures for the nuclei count in experiment [2] and in experiment [3] were 107% and 130%, respectively. For the same compound, the fluorescence slope in experiment [4] is -0.575 (inactive); in experiment [6], 0.00557 (inactive). Besides, the NADPH fluorescence slope in experiment [5] was -4.6e-05 (inactive).

`COc1ccc(CCNC(=O)COc2ccc(S(=O)(=O)N3CCOCC3)cc2)cc1`: the cell count in experiment [1] was 588. Besides, the inhibition in experiment [1] is -17.6% (inactive); in experiment [3], 11.7% (inactive); in experiment [7] it was 12.7% (inactive); in experiment [8], 23% (inactive). The inhibition of aggregation in experiment [2] was 10.7% (inactive). For the same compound, the nuclei count in experiment [2] was determined as 88.7%; in experiment [3], 116%. For the same compound, the fluorescence slope is -0.32 (inactive) in experiment [4] and 0.00641 (inactive) in experiment [6]. Also, the NADPH fluorescence slope in experiment [5] is -4.1e-05 (inactive).

For `Cc1ccc(-c2nnn(CC(=O)N(CC(=O)NC3CCCCC3)c3cnc4ccccc4c3)n2)o1`, in experiment [1], the cell count was determined as 300. Besides, the inhibition in experiment [1] was -7.6% (inactive); in experiment [3], -22.9% (inactive); in experiment [7], 21% (inactive); in experiment [8] it was 24.7% (inactive). Moreover, the inhibition of aggregation in experiment [2] was 27.2% (inactive). For the same compound, the nuclei count in experiment [2] was found to be 94.4%; in experiment [3], 107%. Also, the fluorescence slope in experiment [4] is -0.523 (inactive); in experiment [6], 0.00469 (inactive). Besides, the NADPH fluorescence slope in experiment [5] was -2.2e-06 (inactive).

For the compound `CC(C)=CC(=O)OCC(=O)NC(=O)NC(C)(C)C`, the cell count in experiment [1] amounted to 220. Also, the inhibition was 13.1% (inactive) in experiment [1], 3.9% (inactive) in experiment [3], -2.29% (inactive) in experiment [7] and 9.61% (inactive) in experiment [8]. The inhibition of aggregation in experiment [2] was 14.1% (inactive). Moreover, the nuclei count amounted to 97.7% in experiment [2] and 98.5% in experiment [3]. For the same compound, the fluorescence slope in experiment [4] is -0.591 (inactive); in experiment [6], 0.00792 (inactive). The NADPH fluorescence slope in experiment [5] is -1.3e-05 (inactive).

`Cc1csc(OCc2ccc(C#N)cc2)n1`: the cell count in experiment [1] came out at 636. Moreover, the inhibition is -4.4% (inactive) in experiment [1], -4.8% (inactive) in experiment [3], 7.71% (inactive) in experiment [7] and 5.79% (inactive) in experiment [8]. For the same compound, the inhibition of aggregation in experiment [2] is -1.8% (inactive). The figures for the nuclei count in experiment [2] and in experiment [3] were 97.8% and 114%, respectively. The fluorescence slope in experiment [4] is -0.6 (inactive); in experiment [6], 0.0082 (inactive). Besides, in experiment [5], the NADPH fluorescence slope was -3.4e-05 (inactive).

For `C/C(N)=C(/C#N)C(=O)COC(=O)COc1ccc(Cl)cc1`, the cell count in experiment [1] was determined as 500. Moreover, the inhibition was 4.3% (inactive) in experiment [1], -5.5% (inactive) in experiment [3], 18.1% (inactive) in experiment [7] and 23.1% (inactive) in experiment [8]. Further, the inhibition of aggregation in experiment [2] is 11.4% (inactive). Also, the nuclei count in experiment [2] amounted to 97.4%; in experiment [3], 105%. Also, the values for the fluorescence slope in experiment [4] and in experiment [6] were -0.414 (inactive) and 0.00641 (inactive), respectively. Besides, the NADPH fluorescence slope in experiment [5] is 9.1e-05 (inactive).

Consider `CCOC(=O)c1ccc(NC(=O)CC2SC(=NC)N(C)C2=O)cc1` (centres undefined), for which the cell count in experiment [1] was found to be 401. Further, the inhibition was 14.6% (inactive) in experiment [1], -14.5% (inactive) in experiment [3], 13.7% (inactive) in experiment [7] and 17.7% (inactive) in experiment [8]. The inhibition of aggregation in experiment [2] was -8.2% (inactive). Further, the nuclei count in experiment [2] came out at 103%; in experiment [3], 110%. The fluorescence slope is -0.48 (inactive) in experiment [4] and 0.00547 (inactive) in experiment [6]. Further, in experiment [5], the NADPH fluorescence slope was -5.8e-05 (inactive).

For the compound `Cc1ccc(S(=O)(=O)N(CC(=O)N2CCOCC2)CC(=O)N2CCOCC2)cc1`, the cell count in experiment [1] was 676. Further, the inhibition is -9% (inactive) in experiment [1], -163% (inactive) in experiment [3], 13% (inactive) in experiment [7] and 27.1% (inactive) in experiment [8]. Further, the inhibition of aggregation in experiment [2] was -5.6% (inactive). The figures for the nuclei count in experiment [2] and in experiment [3] were 108% and 106%, respectively. For the same compound, the fluorescence slope is -0.486 (inactive) in experiment [4] and 0.00519 (inactive) in experiment [6]. Further, in experiment [5], the NADPH fluorescence slope is -1.3e-05 (inactive).

In the case of `O=C(NCc1ccco1)C1CCN(S(=O)(=O)N2CCC3(CC2)OCCO3)CC1`, the cell count in experiment [1] stood at 358. The inhibition was 5.3% (inactive) in experiment [1], 18% (inactive) in experiment [3], 0.326% (inactive) in experiment [7] and 6.88% (inactive) in experiment [8]. The inhibition of aggregation in experiment [2] was 28.1% (inactive). For the same compound, the results for the nuclei count in experiment [2] and in experiment [3] were 84.3% and 72.6%, respectively. For the same compound, the fluorescence slope in experiment [4] was -0.317 (inactive); in experiment [6], 0.00611 (inactive). Further, in experiment [5], the NADPH fluorescence slope was -3.5e-05 (inactive).

Turning to `COc1cccc(C(c2nnnn2Cc2ccccc2)N2CCN(C(=O)c3ccco3)CC2)c1OC` (centres undefined), the cell count in experiment [1] came to 414. In addition, the inhibition is 4.3% (inactive) in experiment [1], -195% (inactive) in experiment [3], 8.65% (inactive) in experiment [7] and 11.2% (inactive) in experiment [8]. For the same compound, in experiment [2], the inhibition of aggregation was 5% (inactive). For the same compound, the figures for the nuclei count in experiment [2] and in experiment [3] were 69.9% and 161%, respectively. In addition, the fluorescence slope was -0.473 (inactive) in experiment [4] and 0.00486 (inactive) in experiment [6]. The NADPH fluorescence slope in experiment [5] was -2e-05 (inactive).

Take `O=C(CSc1nc(C2CCCCC2)n(-c2ccccc2)n1)NCCN1C(=O)CSC1=O`: the cell count in experiment [1] was 382. Besides, the inhibition in experiment [1] was -5.9% (inactive); in experiment [3], -13.3% (inactive); in experiment [7], 15.1% (inactive); in experiment [8], 23.3% (inactive). Moreover, the inhibition of aggregation in experiment [2] was 8% (inactive). Further, the nuclei count in experiment [2] came to 112%; in experiment [3], 140%. The fluorescence slope in experiment [4] is -0.572 (inactive); in experiment [6] it was 0.00728 (inactive). Further, the NADPH fluorescence slope in experiment [5] was -4.9e-05 (inactive).

Consider `CCCNC(=O)c1c(N)n(-c2cc(OC)cc(OC)c2)c2nc3ccccc3nc12`, for which the cell count in experiment [1] came to 587. The inhibition was -7% (inactive) in experiment [1], -89.1% (inactive) in experiment [3], 8.54% (inactive) in experiment [7] and -6.79% (inactive) in experiment [8]. The inhibition of aggregation in experiment [2] is 3% (inactive). Besides, the nuclei count is 93.7% in experiment [2] and 135% in experiment [3]. Further, the fluorescence slope in experiment [4] is -0.367 (inactive); in experiment [6], 0.00602 (inactive). In addition, in experiment [5], the NADPH fluorescence slope is 2.2e-05 (inactive).
